High-throughput results: PubChem BioAssay, several laboratories
PAFAH1B3 inh: inhibitors of human PAFAH1B3; Q15102; recombinant PAFAH1B3, FP-rhodamine probe, fluorescence polarization; inhibition, % at 3.39 µM; actives 0.28% (n = 340,000);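 active = inhibition above the screen-wide average of all tested compounds plus 3 SD, cut at about 25% in these data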
Target sequence (Q15102 whole entry, looked up): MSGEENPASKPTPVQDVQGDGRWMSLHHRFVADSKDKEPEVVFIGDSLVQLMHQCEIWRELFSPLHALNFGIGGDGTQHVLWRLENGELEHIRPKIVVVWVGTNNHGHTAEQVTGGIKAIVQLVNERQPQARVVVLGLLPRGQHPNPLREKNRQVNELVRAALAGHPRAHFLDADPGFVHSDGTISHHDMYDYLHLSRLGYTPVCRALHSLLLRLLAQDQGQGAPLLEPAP
Apaf1 inhib: human Apaf-1 inhibition | actives 0.71% (n = 330,000) | reconstituted apoptosome caspase-3 activity, DEVD-Rh110 fluorescence | AID 489030 | inhibition, % at 20 µM; active = inhibition of at least 40% at 20 µM
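Assay system – apoptosome proteins · Medium – Hepes buffer, pH 7.5 · Also added – cytochrome c with DEVD-Rh110 · Timing – 30 min compound preincubation, 50 min activation, room temperature · Detection – Rh110 fluorescence, excitation 480 nm, emission 540 nm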
PAFAH1B2 inh: blocks human PAF acetylhydrolase 1b catalytic subunit 2. recombinant PAFAH1B2, FP-rhodamine activity probe, fluorescence polarization. P68402. actives 1.2% (n = 340,000). inhibition, % at 3.39 µM;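 active = inhibition above the mean of all tested compounds plus 3 SD, cut at about 24% in these data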
Target sequence (P68402 whole entry, looked up): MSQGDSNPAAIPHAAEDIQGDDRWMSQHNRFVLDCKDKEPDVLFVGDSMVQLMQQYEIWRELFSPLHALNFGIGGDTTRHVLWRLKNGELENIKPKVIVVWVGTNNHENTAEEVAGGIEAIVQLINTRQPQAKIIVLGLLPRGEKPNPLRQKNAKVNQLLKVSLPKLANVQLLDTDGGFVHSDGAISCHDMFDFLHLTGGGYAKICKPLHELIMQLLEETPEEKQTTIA
PAFAH2 FP inh: inhibitors of human PAFAH2 | Q99487 | recombinant PAFAH2, FP-rhodamine activity probe, fluorescence polarization | inhibition, % at 3.39 µM | actives 0.99% (n = 340,000);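 active = inhibition above the mean over all tested compounds plus 3 SD, cut at about 30% in these data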;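 note: inhibitors block probe labeling of enzyme so polarization drops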
pPAFAH FP inh: pPAFAH (human) enzyme inhibition | Q13093 | recombinant pPAFAH, FP-rhodamine probe fluorescence polarization | inhibition, % at 3.39 µM | actives 1.5% (n = 330,000);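 active = inhibition above the mean inhibition across the screen plus 3 SD, cut at about 25% in these data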;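 note: inhibitors block binding of the rhodamine activity-based probe so polarization drops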
Large screens that a line does not name were inactive. Sampled rows, rich in hits. Any-hit rate of the full collection: about 3.1%.

CC1(C)C=Cc2c(c3c(c4c(=O)c(-c5ccc(O)cc5)coc24)OC(C)(C)CC3)O1	pPAFAH FP inh 26
C#CCOCCOCCOCCNc1nc(N2CCN(C(=O)CCCCCCCCCCNC(=O)[C@H]([C@@H](C)CC)n3cc(CCCCN=C(N)N)nn3)CC2)nc(N2CCN(C(=O)CCCCCCCCCCNC(=O)[C@H](CO)n3cc(CCCCCN)nn3)CC2)n1	Apaf1 inhib 85
O=C(C[C@H]1C/C=C\C[C@@H](Cc2ccc(F)cc2)C(=O)OC[C@H]2CCCN2C1=O)N[C@@H](CO)Cc1ccccc1	PAFAH1B2 inh 35.1
CCNC(=S)N/N=C/c1cn(Cc2ccc(F)cc2)c2ccccc12	none
CC(C)n1c(SCC(=O)NC2CCCCC2)nnc1-c1ccco1	none
CCC(C)c1c(N)n(S(=O)(=O)c2ccc(C)cc2)oc1=O (configuration not stated)	PAFAH1B2 inh 41.8 (no result: Apaf1 inhib, pPAFAH FP inh)
O=C(CCC(=O)NNC(=O)COc1ccc(Br)cc1Br)NCc1ccccc1	pPAFAH FP inh 27 (no result: PAFAH1B3 inh, PAFAH1B2 inh, PAFAH2 FP inh)
O=C(CCN1CCCCC1=O)NC1CCCc2c1cnn2-c1ccccc1F (configuration not stated)	none
CC(C)(C)c1ccc(C(CC(=O)O)NC(=O)CSc2ccccc2)cc1 (configuration not stated)	none (no result: PAFAH1B3 inh, PAFAH1B2 inh, PAFAH2 FP inh)
COc1ccc(NC(=O)C23CC4CC(CC(Cl)(C4)C2)C3)cc1S(=O)(=O)N1CCOCC1	PAFAH1B2 inh 27
O=C(COC(=O)/C=C/c1ccc(C(F)(F)F)cc1)NCCC1=CCCCC1	none
CCCNC(=O)c1ccc(-c2nn(C)c(=O)c3ccccc23)cc1	pPAFAH FP inh 32.4
CC(c1ccccc1)C(OC(=O)c1cccc([N+](=O)[O-])c1C(=O)O)c1ccccc1 (configuration not stated)	none (no result: Apaf1 inhib, pPAFAH FP inh)
CC(C)(C)c1ccc(C(CC(=O)O)NC(=O)C23CC4CC(CC(C4)C2)C3)cc1 (configuration not stated)	PAFAH1B2 inh 26, pPAFAH FP inh 31
CN(CC(=O)Nc1cccc(F)c1)C(=O)c1cc([N+](=O)[O-])ccc1N1CCOCC1	none
CCOc1ncccc1C(=O)OCC(=O)Nc1ccc(-c2nc3ccc(C)cc3s2)cc1	pPAFAH FP inh 25 (no result: Apaf1 inhib)
O=C1NN(c2ccccc2)C(=O)/C1=C/c1ccc(-c2ccc(Cl)c(C(=O)O)c2)o1	none (no result: Apaf1 inhib, pPAFAH FP inh)
COc1cc(/C=N/NC(=O)c2cc(-c3ccccc3)sc2N)cc(OC)c1OC	pPAFAH FP inh 26 (no result: PAFAH1B3 inh, PAFAH1B2 inh, PAFAH2 FP inh)
CCCOc1ccc(C(=O)Nc2ccc(S(=O)(=O)Nc3onc(C)c3C)cc2)cc1	pPAFAH FP inh 30.3
CC(C)C(=O)Nc1ccc(S(=O)(=O)N2CCC(c3nc4ccccc4[nH]3)CC2)cc1	none
O=C(CCCN1C(=O)/C(=C/c2ccccc2Cl)SC1=S)NNC(=O)c1ccccc1	pPAFAH FP inh 32
CCOc1ccc(S(=O)(=O)N2CCC(C(=O)NC3CCCCC3)CC2)cc1	none
Cc1ccc(C)c(S(=O)(=O)N2CCN(C(=O)CCNS(=O)(=O)c3ccc(C)c(C)c3)CC2)c1	pPAFAH FP inh 27
CC(=O)Nc1ccc(NC(=O)COC(=O)c2ccc(Cl)nc2)cc1	none (no result: pPAFAH FP inh)
CS(=O)(=O)N1CCSC1c1ccc(Br)cc1 (configuration not stated)	PAFAH1B2 inh 26.0
O=C(O)CN1C(=O)/C(=C\c2cccc(OCc3ccc(Cl)cc3)c2)SC1=S	PAFAH1B2 inh 62
COc1cccc(/C=N/NC(=O)c2cc3c(OC)ccc(OC)c3[nH]2)c1O	PAFAH1B3 inh 40, PAFAH1B2 inh 29
Cc1cccc(OCC(=O)OCC(=O)N2CCN(C(=O)c3ccco3)CC2)c1C	pPAFAH FP inh 26.9
CC(=O)Nc1ccc(NCc2cccs2)cc1	none
CC1(C)C(=S)N(Cc2ccccc2)c2ccccc21	none
CCOc1ccccc1C(=O)NCC(=O)NCCSc1ccc(Br)cc1	PAFAH1B2 inh 28 (no result: Apaf1 inhib, pPAFAH FP inh)
CN(CC(=O)Nc1ccc(F)cc1)C(=O)COC(=O)/C=C/c1cccs1	none
Cc1ccccc1C(=O)Nc1ccnn1C1CCN(C(C)Cc2ccccc2F)CC1 (configuration not stated)	none
O=C(NCc1cc(C(F)(F)F)cc(C(F)(F)F)c1)C1CC(c2c(Cl)cccc2Cl)=NO1 (configuration not stated)	none
O=C(COC(=O)CCc1ccccc1)Nc1ncc(Cl)cc1Cl	pPAFAH FP inh 26
Cc1ccc(NC(=O)COC(=O)C2=COCCO2)c([N+](=O)[O-])c1	none
NC1=C(Cl)C(=O)c2ccc(S(N)(=O)=O)cc2C1=O	PAFAH1B3 inh 69, PAFAH1B2 inh 25, PAFAH2 FP inh 48 (no result: Apaf1 inhib, pPAFAH FP inh)
O=C(CN1CCCC1)Nc1c(Cl)cccc1Cl	none
O=S(=O)(NC1CCCCCCC1)c1ccccc1	none
N=c1c(S(=O)(=O)c2ccccc2)cc2c(=O)n3ccccc3nc2n1Cc1ccco1	pPAFAH FP inh 26
c1coc(CSSCc2ccco2)c1	PAFAH1B3 inh 29.6, PAFAH2 FP inh 49.8
CCOc1ccccc1CNC(=O)C1CCN(c2nnc(C)c3c(C)n(-c4ccc(C)cc4)nc23)CC1	Apaf1 inhib 41
CC1=NN(c2ccc(C)c(C)c2)C(=O)/C1=C\C=C\c1ccc([N+](=O)[O-])o1	pPAFAH FP inh 25.4
CC(=O)NCC(=O)N(c1ccccc1)C1(C(=O)NC2CCCCC2)CCCCC1	PAFAH1B2 inh 28
O=C(COC(=O)/C=C/c1ccccc1)NC1CCS(=O)(=O)C1 (configuration not stated)	none
CC(c1ccccc1)N1C(=O)c2cccnc2C1=O (configuration not stated)	none
O=C(Nc1cc(S(=O)(=O)N2CCOCC2)ccc1N1CCOCC1)c1cccs1	none
COC(=O)c1ccc(CNC(=O)Cn2cnc3c(OCc4ccccc4)ncnc32)cc1	none
Nc1nc2c(s1)CCc1c-2cnn1-c1ccccc1	Apaf1 inhib 93
CC(=O)N1CCC(C(=O)Nc2ccc(S(=O)(=O)N3CCCC(C)C3)cc2)CC1 (configuration not stated)	none (no result: pPAFAH FP inh)
CC(=O)N1CCC(C(=O)Nc2ccc(S(=O)(=O)N3CCC(C)CC3)cc2)CC1	PAFAH1B2 inh 29
O=C1NC(=NCc2ccccc2)S/C1=C/c1ccc(O)cc1	pPAFAH FP inh 29.4
COC(=O)C1=C(C)N(CCCC(=O)O)C(=O)NC1c1cc2c(cc1[N+](=O)[O-])OCO2 (configuration not stated)	pPAFAH FP inh 30
COc1ccc(-c2ccc(S(=O)(=O)N3CCCC3)cc2)cc1	pPAFAH FP inh 26
O=C(CC12CC3CC(CC(C3)C1)C2)NC1CC1	none
Cc1cnc(C(=O)OCC(=O)Nc2cc(S(=O)(=O)N3CCCCC3)ccc2Cl)cn1	none
Cc1sc2ncnc(N3CCC(C(=O)N(C)CC(=O)Nc4ccccc4Br)CC3)c2c1C	none
